# Laboratory results from ChEMBL document CHEMBL4138240, “Structure-guided design, synthesis and evaluation of oxazolidinone-based inhibitors of norovirus 3CL protease” (Eur J Med Chem, 2018).
# Columns and labels:
# [1] = tested on: Norovirus; assay: Antiviral activity against Norovirus replicon infected in human HG23 cells assessed as inhibition of viral RNA replication after 48 hrs by qRT-PCR method; type: functional, organism-based
# How it was run: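 HG23 cells carrying the NV replicon, confluent or semi-confluent, were given medium with compound (up to 100 μM) or DMSO (<0.1%) for 48 h. Total RNA was then extracted and viral genome quantified by real-time qRT-PCR. EC50 was derived from curve fitting.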
# [2] = Inhibition of Norovirus 3CL protease using Edans-DFHLQ/GP-Dabcyl as substrate preincubated for 30 mins followed by substrate addition measured for 1 hr by FRET assay
# How it was run: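 Protease preincubated at 37 °C for 30 min with serially diluted compound (up to 100 μM) or DMSO in assay buffer: 20 mM HEPES pH 8, 200 mM NaCl, 0.4 mM EDTA, 60% glycerol, 6 mM DTT. Substrate was then added. Fluorescence (ex 360/em 460 nm) was read for 1 h, with no-protease background subtracted. IC50 came from variable-slope dose-response fits.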
# [3] = Cytotoxicity against human HG23 cells after 72 hrs by crystal violet staining-based assay; type: cell-based
"EC50 ([1]; Norovirus, HG23, 48 h)",IC50 [2],EC50 [1],Compound,CC50 at 72 h [3]
8.2 µM,3.8 µM,–,CC(C)C[C@@H](C(=O)N[C@H](C=O)C[C@@H]1CCNC1=O)N1CC(COc2cccc(Cl)c2)OC1=O (mixture of isomers),> 100 µM
14.8 µM,8.1 µM,–,CC(C)C[C@@H](C(=O)N[C@H](C=O)C[C@@H]1CCNC1=O)N1CC(COCc2cccc(Cl)c2)OC1=O (mixture of isomers),> 100 µM
8.1 µM,15.1 µM,–,O=C1NCC[C@H]1C[C@H](NC(=O)[C@H](CC1CCCCC1)N1CC(Cc2cccc(Cl)c2)OC1=O)C(O)S(=O)(=O)O (mixture of isomers),46.1 µM
–,15.3 µM,15.3 µM,CC(C)C[C@@H](C(=O)N[C@H](C=O)C[C@@H]1CCNC1=O)N1CC(Cc2cccc(Cl)c2)OC1=O (stereo in doubt; 8B),> 100 µM
7.6 µM,8.5 µM,–,CC(C)C[C@@H](C(=O)N[C@@H](C[C@@H]1CCNC1=O)C(O)S(=O)(=O)O)N1CC(COc2cccc(Cl)c2)OC1=O (mixture of isomers),> 100 µM
17.3 µM,10.6 µM,–,CC(C)C[C@@H](C(=O)N[C@@H](C[C@@H]1CCNC1=O)C(O)S(=O)(=O)O)N1CC(COCc2cccc(Cl)c2)OC1=O (mixture of isomers),> 100 µM
11.5 µM,7.3 µM,–,CC(C)C[C@@H](C(=O)N[C@H](C=O)C[C@@H]1CCNC1=O)N1CC(Cc2cccc(Cl)c2)OC1=O (stereo in doubt; 8A),–
6.7 µM,13.5 µM,–,O=C[C@H](C[C@@H]1CCNC1=O)NC(=O)[C@H](CC1CCCCC1)N1CC(Cc2cccc(Cl)c2)OC1=O (mixture of isomers),55.2 µM
–,13.2 µM,17.5 µM,CC(C)C[C@@H](C(=O)N[C@@H](C[C@@H]1CCNC1=O)C(O)S(=O)(=O)O)N1CC(Cc2cccc(Cl)c2)OC1=O (stereo in doubt; 12B),> 100 µM
12.3 µM,8.2 µM,–,CC(C)C[C@@H](C(=O)N[C@@H](C[C@@H]1CCNC1=O)C(O)S(=O)(=O)O)N1CC(Cc2cccc(Cl)c2)OC1=O (stereo in doubt; 12A),–
